Assay results taken from ChEMBL document CHEMBL5058577, “EUbOPEN Chemogenomics Library 2 (Multiplex)” (2022).

System: HEK-293T
Test: Multiplex assay against HEK293T
Type: toxicity, cell-based
Conditions: human
In short: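 Live cells were stained at seeding with Hoechst33342, BioTracker Green Microtubule Cytoskeleton Dye, MitoTracker Red and Annexin V Alexa Fluor 680. Following compound addition, they were imaged on a CQ1 microscope at 37°C and 5% CO2 and gated by CellPathfinder machine learning into Hoechst high-intensity objects or normal cells, with normal cells split into healthy, pyknosed or fragmented nuclei and pyknosed cells into mitotic or apoptotic. Tubulin, mitochondrial-mass and membrane-permeability phenotypes are per cents of healthy-nucleus cells.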

[1] = 12 h, 1 µM, compound concentration 1 uM, replicate 1
[2] = 12 h, 1 µM, compound concentration 1 uM, replicate 2
[3] = 12 h, 10 µM, compound concentration 10 uM, replicate 1
[4] = 12 h, 10 µM, compound concentration 10 uM, replicate 2
[5] = 24 h, 1 µM, compound concentration 1 uM, replicate 1
[6] = 24 h, 1 µM, compound concentration 1 uM, replicate 2
[7] = 24 h, 10 µM, compound concentration 10 uM, replicate 1
[8] = 24 h, 10 µM, compound concentration 10 uM, replicate 2
[9] = 48 h, 1 µM, compound concentration 1 uM, replicate 1
[10] = 48 h, 1 µM, compound concentration 1 uM, replicate 2
[11] = 48 h, 10 µM, compound concentration 10 uM, replicate 1
[12] = 48 h, 10 µM, compound concentration 10 uM, replicate 2

C=CCN1C[C@H](C(=O)N(CCCN(C)C)C(=O)NCC)C[C@@H]2c3cccc4[nH]cc(c34)C[C@H]21 [CABERGOLINE]
Population Apoptotic (%) [1]: 36% | Population Fragmented Nuclei (%) [1]: 4% | Population Healthy Nuclei (%) [1]: 76% | Population Hoechst High Intensity Objects (%) [1]: 8% | Population Membrane Permeable-Phenotype (%) [1]: 0% | Population Mitochondria Different-Phenotype (%) [1]: 51% | Population Mitotic Cells (%) [1]: 63% | Population Normal (%) [1]: 91% | Population Pyknosed Nuclei (%) [1]: 18% | Population Tubulin-Different-Phenotype (%) [1]: 41% | Total Cell Count [1]: 370 | Population Apoptotic (%) [2]: 37% | Population Fragmented Nuclei (%) [2]: 5% | Population Healthy Nuclei (%) [2]: 79% | Population Mitochondria Different-Phenotype (%) [2]: 68% | Population Mitotic Cells (%) [2]: 62% | Population Pyknosed Nuclei (%) [2]: 14% | Population Tubulin-Different-Phenotype (%) [2]: 24% | Total Cell Count [2]: 322 | Population Apoptotic (%) [3]: 53% | Population Fragmented Nuclei (%) [3]: 8% | Population Healthy Nuclei (%) [3]: 76% | Population Hoechst High Intensity Objects (%) [3]: 12% | Population Membrane Permeable-Phenotype (%) [3]: 0% | Population Mitochondria Different-Phenotype (%) [3]: 65% | Population Mitotic Cells (%) [3]: 46% | Population Normal (%) [3]: 87% | Population Pyknosed Nuclei (%) [3]: 14% | Population Tubulin-Different-Phenotype (%) [3]: 54% | Total Cell Count [3]: 438 | Population Apoptotic (%) [4]: 60% | Population Fragmented Nuclei (%) [4]: 6% | Population Healthy Nuclei (%) [4]: 78% | Population Hoechst High Intensity Objects (%) [4]: 8% | Population Mitochondria Different-Phenotype (%) [4]: 81% | Population Mitotic Cells (%) [4]: 40% | Population Normal (%) [4]: 91% | Population Tubulin-Different-Phenotype (%) [4]: 55% | Total Cell Count [4]: 371 | Population Apoptotic (%) [5]: 43% | Population Fragmented Nuclei (%) [5]: 9% | Population Healthy Nuclei (%) [5]: 80% | Population Hoechst High Intensity Objects (%) [5]: 4% | Population Membrane Permeable-Phenotype (%) [5]: 1% | Population Mitochondria Different-Phenotype (%) [5]: 29% | Population Mitotic Cells (%) [5]: 56% | Population Normal (%) [5]: 95% | Population Pyknosed Nuclei (%) [5]: 10% | Population Tubulin-Different-Phenotype (%) [5]: 20% | Total Cell Count [5]: 512 | Population Apoptotic (%) [6]: 40% | Population Fragmented Nuclei (%) [6]: 6% | Population Healthy Nuclei (%) [6]: 83% | Population Hoechst High Intensity Objects (%) [6]: 6% | Population Membrane Permeable-Phenotype (%) [6]: 0% | Population Mitochondria Different-Phenotype (%) [6]: 46% | Population Mitotic Cells (%) [6]: 59% | Population Normal (%) [6]: 93% | Population Pyknosed Nuclei (%) [6]: 9% | Population Tubulin-Different-Phenotype (%) [6]: 19% | Total Cell Count [6]: 406 | Population Apoptotic (%) [7]: 37% | Population Fragmented Nuclei (%) [7]: 10% | Population Healthy Nuclei (%) [7]: 77% | Population Hoechst High Intensity Objects (%) [7]: 8% | Population Membrane Permeable-Phenotype (%) [7]: 0% | Population Mitochondria Different-Phenotype (%) [7]: 51% | Population Mitotic Cells (%) [7]: 62% | Population Normal (%) [7]: 91% | Population Pyknosed Nuclei (%) [7]: 11% | Population Tubulin-Different-Phenotype (%) [7]: 48% | Total Cell Count [7]: 556 | Population Apoptotic (%) [8]: 42% | Population Healthy Nuclei (%) [8]: 79% | Population Hoechst High Intensity Objects (%) [8]: 12% | Population Mitochondria Different-Phenotype (%) [8]: 64% | Population Mitotic Cells (%) [8]: 57% | Population Normal (%) [8]: 87% | Population Pyknosed Nuclei (%) [8]: 9% | Population Tubulin-Different-Phenotype (%) [8]: 43% | Total Cell Count [8]: 425 | Population Apoptotic (%) [9]: 13% | Population Fragmented Nuclei (%) [9]: 12% | Population Healthy Nuclei (%) [9]: 80% | Population Hoechst High Intensity Objects (%) [9]: 4% | Population Membrane Permeable-Phenotype (%) [9]: 1% | Population Mitochondria Different-Phenotype (%) [9]: 21% | Population Mitotic Cells (%) [9]: 86% | Population Normal (%) [9]: 95% | Population Pyknosed Nuclei (%) [9]: 7% | Population Tubulin-Different-Phenotype (%) [9]: 16% | Total Cell Count [9]: 763 | Population Apoptotic (%) [10]: 35% | Population Fragmented Nuclei (%) [10]: 11% | Population Healthy Nuclei (%) [10]: 81% | Population Hoechst High Intensity Objects (%) [10]: 3% | Population Mitochondria Different-Phenotype (%) [10]: 23% | Population Mitotic Cells (%) [10]: 65% | Population Normal (%) [10]: 96% | Population Pyknosed Nuclei (%) [10]: 6% | Population Tubulin-Different-Phenotype (%) [10]: 10% | Total Cell Count [10]: 633 | Population Apoptotic (%) [11]: 26% | Population Fragmented Nuclei (%) [11]: 13% | Population Healthy Nuclei (%) [11]: 76% | Population Hoechst High Intensity Objects (%) [11]: 5% | Population Membrane Permeable-Phenotype (%) [11]: 0% | Population Mitochondria Different-Phenotype (%) [11]: 35% | Population Mitotic Cells (%) [11]: 73% | Population Normal (%) [11]: 94% | Population Pyknosed Nuclei (%) [11]: 9% | Population Tubulin-Different-Phenotype (%) [11]: 25% | Total Cell Count [11]: 786 | Population Apoptotic (%) [12]: 43% | Population Fragmented Nuclei (%) [12]: 10% | Population Healthy Nuclei (%) [12]: 82% | Population Hoechst High Intensity Objects (%) [12]: 6% | Population Mitochondria Different-Phenotype (%) [12]: 32% | Population Mitotic Cells (%) [12]: 56% | Population Normal (%) [12]: 93% | Population Pyknosed Nuclei (%) [12]: 6% | Population Tubulin-Different-Phenotype (%) [12]: 20% | Total Cell Count [12]: 676

CC(F)(F)CN1CCOc2c(nn(-c3ccccc3Cl)c2-c2ccc(Cl)cc2)C1=O
Population Apoptotic (%) [1]: 29% | Population Healthy Nuclei (%) [1]: 77% | Population Membrane Permeable-Phenotype (%) [1]: 0% | Population Mitochondria Different-Phenotype (%) [1]: 43% | Population Mitotic Cells (%) [1]: 70% | Population Normal (%) [1]: 93% | Population Pyknosed Nuclei (%) [1]: 12% | Total Cell Count [1]: 397 | Population Apoptotic (%) [2]: 64% | Population Healthy Nuclei (%) [2]: 78% | Population Mitochondria Different-Phenotype (%) [2]: 53% | Population Mitotic Cells (%) [2]: 35% | Population Normal (%) [2]: 91% | Population Pyknosed Nuclei (%) [2]: 16% | Total Cell Count [2]: 369 | Population Apoptotic (%) [3]: 57% | Population Healthy Nuclei (%) [3]: 73% | Population Membrane Permeable-Phenotype (%) [3]: 0% | Population Mitochondria Different-Phenotype (%) [3]: 78% | Population Mitotic Cells (%) [3]: 42% | Population Normal (%) [3]: 89% | Population Pyknosed Nuclei (%) [3]: 22% | Total Cell Count [3]: 384 | Population Apoptotic (%) [4]: 43% | Population Healthy Nuclei (%) [4]: 75% | Population Mitochondria Different-Phenotype (%) [4]: 84% | Population Mitotic Cells (%) [4]: 56% | Population Normal (%) [4]: 94% | Population Pyknosed Nuclei (%) [4]: 18% | Total Cell Count [4]: 397 | Population Apoptotic (%) [5]: 25% | Population Healthy Nuclei (%) [5]: 79% | Population Membrane Permeable-Phenotype (%) [5]: 0% | Population Mitochondria Different-Phenotype (%) [5]: 22% | Population Mitotic Cells (%) [5]: 74% | Population Normal (%) [5]: 97% | Population Pyknosed Nuclei (%) [5]: 11% | Total Cell Count [5]: 568 | Population Apoptotic (%) [6]: 43% | Population Healthy Nuclei (%) [6]: 84% | Population Mitochondria Different-Phenotype (%) [6]: 31% | Population Mitotic Cells (%) [6]: 56% | Population Normal (%) [6]: 93% | Population Pyknosed Nuclei (%) [6]: 8% | Total Cell Count [6]: 478 | Population Apoptotic (%) [7]: 57% | Population Healthy Nuclei (%) [7]: 76% | Population Membrane Permeable-Phenotype (%) [7]: 0% | Population Mitochondria Different-Phenotype (%) [7]: 71% | Population Mitotic Cells (%) [7]: 42% | Population Normal (%) [7]: 92% | Population Pyknosed Nuclei (%) [7]: 15% | Total Cell Count [7]: 450 | Population Apoptotic (%) [8]: 41% | Population Healthy Nuclei (%) [8]: 80% | Population Mitochondria Different-Phenotype (%) [8]: 79% | Population Mitotic Cells (%) [8]: 58% | Population Normal (%) [8]: 94% | Total Cell Count [8]: 477 | Population Apoptotic (%) [9]: 22% | Population Healthy Nuclei (%) [9]: 77% | Population Membrane Permeable-Phenotype (%) [9]: 1% | Population Mitochondria Different-Phenotype (%) [9]: 14% | Population Mitotic Cells (%) [9]: 77% | Population Normal (%) [9]: 99% | Population Pyknosed Nuclei (%) [9]: 7% | Total Cell Count [9]: 1015 | Population Apoptotic (%) [10]: 25% | Population Healthy Nuclei (%) [10]: 79% | Population Mitochondria Different-Phenotype (%) [10]: 23% | Population Mitotic Cells (%) [10]: 74% | Population Normal (%) [10]: 97% | Total Cell Count [10]: 734 | Population Apoptotic (%) [11]: 55% | Population Healthy Nuclei (%) [11]: 74% | Population Membrane Permeable-Phenotype (%) [11]: 0% | Population Mitochondria Different-Phenotype (%) [11]: 62% | Population Mitotic Cells (%) [11]: 44% | Population Normal (%) [11]: 93% | Total Cell Count [11]: 540 | Population Apoptotic (%) [12]: 35% | Population Healthy Nuclei (%) [12]: 78% | Population Mitochondria Different-Phenotype (%) [12]: 68% | Population Mitotic Cells (%) [12]: 65% | Population Pyknosed Nuclei (%) [12]: 11% | Total Cell Count [12]: 558
